Usually IC50 stands for the point on the concentration scale where inhibition reaches its midpoint. A low value points to inhibition by little substance.

The source of these data is ChEMBL document CHEMBL1133577, “Design and synthesis of piperazine-based matrix metalloproteinase inhibitors” (J Med Chem, 2000).

One assay has as its target Stromelysin-1 (Homo sapiens, UniProt P08254). The assay can be described thus: In vitro inhibitory activity against matrix metalloprotease-3 (MMP-3).
Assay [1] addresses Matrix metalloproteinase-9 (Homo sapiens, UniProt P14780). The assay can be described thus: In vitro inhibitory activity against matrix metalloprotease-9 (MMP-9).
The next assay has as its target T1, Matrilysin (Homo sapiens, UniProt P09237).
T1 sequence (P09237 whole entry): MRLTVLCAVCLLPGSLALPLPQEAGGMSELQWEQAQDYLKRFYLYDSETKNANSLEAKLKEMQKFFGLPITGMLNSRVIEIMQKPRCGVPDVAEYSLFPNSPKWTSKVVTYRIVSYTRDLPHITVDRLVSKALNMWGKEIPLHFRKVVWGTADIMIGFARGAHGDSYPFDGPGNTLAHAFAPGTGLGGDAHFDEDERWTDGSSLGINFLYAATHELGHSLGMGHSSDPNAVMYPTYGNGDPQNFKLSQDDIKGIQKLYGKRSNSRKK
The assay can be described thus: In vitro inhibitory activity against matrix metalloprotease-7 (MMP-7). The method, boiled down: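 MMP-7 supplied as active enzyme. It was incubated with 8 µM […] in 50 mM Tris-HCl pH 7.5, 10 mM CaCl2, 0.15 M NaCl, 0.05% Brij for 20-30 min at 37 °C with varying inhibitor. The reaction was quenched with 50 mM EDTA and fluorescence read at ex 328/em 393 nm. Activity is expressed as % of uninhibited control, triplicates; IC50 from 4-parameter logistic fit.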

The target in a further assay is T2, Interstitial collagenase (Homo sapiens, UniProt P03956).
T2 sequence (P03956 whole entry): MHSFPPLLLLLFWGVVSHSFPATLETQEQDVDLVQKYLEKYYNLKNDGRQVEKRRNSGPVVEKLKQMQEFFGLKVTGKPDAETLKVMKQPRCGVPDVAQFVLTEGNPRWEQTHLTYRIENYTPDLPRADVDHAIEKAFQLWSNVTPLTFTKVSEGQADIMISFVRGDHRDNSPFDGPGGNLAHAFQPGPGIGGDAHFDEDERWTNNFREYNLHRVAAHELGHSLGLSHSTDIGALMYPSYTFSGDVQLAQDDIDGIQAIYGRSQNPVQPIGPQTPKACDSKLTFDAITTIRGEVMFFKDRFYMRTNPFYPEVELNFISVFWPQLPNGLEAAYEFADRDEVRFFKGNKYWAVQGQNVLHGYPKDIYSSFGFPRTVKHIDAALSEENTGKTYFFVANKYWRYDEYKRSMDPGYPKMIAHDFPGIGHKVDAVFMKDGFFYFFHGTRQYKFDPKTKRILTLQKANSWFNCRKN
The assay can be described thus: In vitro inhibitory activity against matrix metalloprotease-1 (MMP-1).

A further assay has as its target Collagenase 3 (Homo sapiens, UniProt P45452). Nature of the assay: In vitro inhibitory activity against matrix metalloprotease-13 (MMP-13).

Chain of Matrix metalloproteinase-9 (P14780 whole entry): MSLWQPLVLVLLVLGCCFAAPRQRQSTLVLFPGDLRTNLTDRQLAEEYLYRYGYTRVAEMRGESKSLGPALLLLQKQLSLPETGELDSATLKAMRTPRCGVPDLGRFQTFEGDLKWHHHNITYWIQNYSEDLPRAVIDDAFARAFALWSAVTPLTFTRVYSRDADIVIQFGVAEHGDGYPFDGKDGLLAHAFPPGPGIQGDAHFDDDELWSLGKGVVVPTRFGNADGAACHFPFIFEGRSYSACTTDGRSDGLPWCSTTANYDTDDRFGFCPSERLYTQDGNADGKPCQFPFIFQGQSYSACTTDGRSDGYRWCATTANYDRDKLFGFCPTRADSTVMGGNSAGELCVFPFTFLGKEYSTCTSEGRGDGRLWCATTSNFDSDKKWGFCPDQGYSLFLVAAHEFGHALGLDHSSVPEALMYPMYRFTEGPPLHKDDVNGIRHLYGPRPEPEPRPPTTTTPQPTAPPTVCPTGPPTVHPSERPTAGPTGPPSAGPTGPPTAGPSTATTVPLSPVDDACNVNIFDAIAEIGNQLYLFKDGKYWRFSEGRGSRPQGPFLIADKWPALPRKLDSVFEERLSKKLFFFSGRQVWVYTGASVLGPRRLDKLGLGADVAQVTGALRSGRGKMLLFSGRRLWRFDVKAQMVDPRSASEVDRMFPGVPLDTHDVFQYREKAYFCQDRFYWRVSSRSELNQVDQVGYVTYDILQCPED
Chain of Stromelysin-1 (P08254 whole entry): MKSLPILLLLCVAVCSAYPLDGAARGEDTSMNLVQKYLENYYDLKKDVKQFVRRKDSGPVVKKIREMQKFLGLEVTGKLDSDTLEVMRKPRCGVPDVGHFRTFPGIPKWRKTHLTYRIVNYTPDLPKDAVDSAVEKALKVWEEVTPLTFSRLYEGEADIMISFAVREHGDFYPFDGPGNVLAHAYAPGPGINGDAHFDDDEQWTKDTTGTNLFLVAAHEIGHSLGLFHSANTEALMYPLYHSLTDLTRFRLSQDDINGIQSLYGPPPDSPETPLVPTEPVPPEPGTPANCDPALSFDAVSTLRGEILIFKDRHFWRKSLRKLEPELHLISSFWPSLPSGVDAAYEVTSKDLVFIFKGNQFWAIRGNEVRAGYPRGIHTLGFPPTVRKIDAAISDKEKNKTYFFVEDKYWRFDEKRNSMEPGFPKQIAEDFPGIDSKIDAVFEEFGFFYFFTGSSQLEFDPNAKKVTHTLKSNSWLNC

`COc1ccc(S(=O)(=O)N2CCN(S(=O)(=O)c3c(C)noc3C)CC2C(=O)NO)cc1` (stereo not given): the IC50 was determined as 3.2 nM against Stromelysin-1; 2.4 nM in assay [1]; 1020 nM against Matrilysin; 54 nM on Interstitial collagenase; 1.3 nM against Collagenase 3.
With `CCCCCCN1CCN(S(=O)(=O)c2ccc(OC)cc2)C(C(=O)NO)C1` (stereo not given), the IC50 came out at 71 nM at Stromelysin-1; 17 nM in assay [1]; 15700 nM against Matrilysin; 996 nM against Interstitial collagenase; 4.2 nM against Collagenase 3.
Turning to `COc1ccc(S(=O)(=O)N2CCN(C(N)=O)CC2C(=O)NO)cc1` (stereo not given), the IC50 at Stromelysin-1 turned out to be 20 nM; in assay [1], 2.3 nM; at Matrilysin it was 537 nM; at Interstitial collagenase it was 115 nM; at Collagenase 3 it was 3.6 nM.
For the molecule `COc1ccc(S(=O)(=O)N2CCN(C(=O)c3cccnc3)CC2C(=O)NO)cc1` (stereo not given), the IC50 amounted to 184 nM against Stromelysin-1; 32 nM in assay [1]; 27700 nM on Matrilysin; 994 nM against Interstitial collagenase; 57 nM at Collagenase 3.
For `COc1ccc(S(=O)(=O)N2CCN(S(=O)(=O)c3sc(N)nc3C)CC2C(=O)NO)cc1` (stereo not given), the IC50 came to 2.5 nM against Stromelysin-1; 2.1 nM in assay [1]; 1280 nM against Matrilysin; 31 nM on Interstitial collagenase; 2 nM at Collagenase 3.
For the molecule `COc1ccc(S(=O)(=O)N2CCN(C(=O)c3cccs3)CC2C(=O)NO)cc1` (stereo not given), the IC50 against Stromelysin-1 amounted to 15 nM; in assay [1], 1.3 nM; on Matrilysin, 710 nM; against Interstitial collagenase, 68 nM; on Collagenase 3, 1.9 nM.
Take `CCOCCCOC(=O)N1CCN(S(=O)(=O)c2ccc(OC)cc2)C(C(=O)NO)C1` (stereo not given): the IC50 against Stromelysin-1 is 5.3 nM; in assay [1] it was 0.6 nM; on Matrilysin it was 483 nM; against Interstitial collagenase, 22 nM; against Collagenase 3, 0.7 nM.
For the molecule `COc1ccc(S(=O)(=O)N2CCN(C(=O)OCc3cccnc3)CC2C(=O)NO)cc1` (stereo not given), the IC50 came out at 8.9 nM on Stromelysin-1; 1.9 nM in assay [1]; 502 nM on Matrilysin; 18 nM against Interstitial collagenase; 1 nM on Collagenase 3.
For the molecule `COc1ccc(S(=O)(=O)N2CCN(C(=O)c3snnc3C)CC2C(=O)NO)cc1` (stereo not given), the IC50 at Stromelysin-1 was 173 nM; in assay [1] it was 17 nM; against Matrilysin, 6090 nM; against Interstitial collagenase it was 1060 nM; at Collagenase 3, 21 nM.
